14 molecules from ChEMBL document CHEMBL3580587, “Design of Pyridopyrazine-1,6-dione γ-Secretase Modulators that Align Potency, MDR Efflux Ratio, and Metabolic Stability” (ACS Med Chem Lett, 2015) can be followed below.

By IC50 is commonly meant the concentration that inhibits the measured activity by half. Usually efflux ratio stands for the permeability from basolateral to apical divided by that in the opposite direction, in the common usage.

The target in one data set is Gamma-secretase. The data set can be described thus: Modulation of human gamma secretase overexpressed in CHO cells co-expressing wild type human APP assessed as inhibition of amyloid beta-42 production after 24 hrs by ELISA. In kind it is cell-based. A digest of the protocol:
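Whole-cell assay in CHO cells expressing wild-type APP; Aβ42 IC50 reported as geometric mean of at least two experiments.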
On the technique in general: ELISA stands for enzyme-linked immunosorbent assay.

For the next data set, the system named is MDR1 (human). In words: Efflux ratio of apparent permeability from basolateral to apical over apical to basolateral side in MDCK cells expressing human MDR1 at 2 uM after 5 hrs by transwell assay. The class given is ADME, cell-based, Canis lupus familiaris. The settings on record: dog. Summed up: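 MDR1/MDCK assay using MDCK cells transfected with the human P-glycoprotein gene; efflux ratio reported.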

The nature of data set [1]: Apparent intrinsic clearance in human liver microsomes. The class given is ADME. The note with it: read-out: CLH(app).

In the case of `Cc1cn(-c2ccc3n(c2=O)CCN(CCOc2ccccc2C(C)(C)C)C3=O)cn1`, the IC50 on Gamma-secretase was 0.128 µM. For the same molecule, the efflux ratio at 5 h, 2 µM in the data set with MDR1 (human) came out at 1.7. Also, the CLint scaled in data set [1] amounted to 95.7 mL/min/kg.

`Cc1cn(-c2ccc3n(c2=O)CCN(CCOc2ccc(F)cc2C(C)(C)C(F)(F)F)C3=O)cn1`: at Gamma-secretase, the concentration for half-maximal inhibition (IC50) worked out at 0.03 µM.

Regarding `Cc1cn(-c2ccc3n(c2=O)CCN(CCOc2ccccc2C2CCC2)C3=O)cn1`, the IC50 on Gamma-secretase was determined as 0.073 µM.

For `Cc1cn(-c2ccc3n(c2=O)CCN(CCOc2ccccc2-c2csc(C(F)(F)F)n2)C3=O)cn1`, the IC50 at Gamma-secretase came out at 0.018 µM.

For `Cc1cn(-c2ccc3n(c2=O)CCN(CCOc2ccc(F)c4nc(C(F)(F)F)sc24)C3=O)cn1`, on Gamma-secretase, the IC50 was determined as 0.025 µM.

As for `Cc1cn(-c2ccc3n(c2=O)CCN(CCOc2ccccc2-c2cc(C)ns2)C3=O)cn1`, the 50% inhibitory concentration (IC50) at Gamma-secretase came to 0.104 µM.

Regarding `Cc1cn(-c2ccc3n(c2=O)CCN(CCOc2ccccc2-c2cc(C(F)(F)F)no2)C3=O)cn1`, on Gamma-secretase, the IC50 turned out to be 0.017 µM.

Consider `Cc1cn(-c2ccc3n(c2=O)CCN(CCOc2ccc(F)cc2[C@@H](C)C(F)(F)F)C3=O)cn1`, for which, at Gamma-secretase, the IC50 is 0.02 µM.

`Cc1cn(-c2ccc3n(c2=O)CCN(CCOc2ccccc2-c2cc(C(F)F)no2)C3=O)cn1`: the IC50 on Gamma-secretase amounted to 0.072 µM.

Turning to `Cc1cn(-c2ccc3n(c2=O)CCN(CCOc2ccccc2-c2csc(C)n2)C3=O)cn1`, the IC50 on Gamma-secretase stood at 0.302 µM.

Regarding `Cc1cn(-c2ccc3n(c2=O)CCN(CCOc2cccc4ccc(F)cc24)C3=O)cn1`, in data set [1], the CLint scaled is 8.1 mL/min/kg.

In the case of `Cc1cn(-c2ccc3n(c2=O)CCN([C@@H](C)COc2ccc(F)cc2[C@@H](C)C(F)(F)F)C3=O)cn1`, the IC50 at Gamma-secretase turned out to be 0.006 µM.

As to `Cc1cn(-c2ccc3n(c2=O)CCN(CCOc2ccc(F)cc2C2CC(F)(F)C2)C3=O)cn1`, the IC50 on Gamma-secretase came to 0.059 µM.

For `Cc1cn(-c2ccc3n(c2=O)CCN(CCOc2ccc(F)cc2[C@H](C)C(F)(F)F)C3=O)cn1`, on Gamma-secretase, the 50% inhibitory concentration (IC50) came to 0.085 µM.
